The subject of test [1] is Lactuca sativa. The test is described as follows: Toxicity against Lactuca sativa (lettuce) assessed as seed radicle protrusion at low concentration after 7 days. It is filed as functional, organism-based. The gist of the method: (§1)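 Lettuce (L. sativa cv. Romana) seeds were kept on filter paper at 20 °C for 7 days with each product at 0.4-32.0 mM. Seedlings were scored at the end for abnormalities: root apex necrosis, absent cotyledons, and imbibed seeds with broken coats from starting radicle protrusion.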

The subject of test [2] is Lactuca sativa. The test is described as follows: Toxicity against Lactuca sativa (lettuce) assessed as imbibed seed with broken seed coat at low concentration after 7 days. Type of test: functional, organism-based. In short, it runs like this:
as §1

Test [3] relates to Lactuca sativa. The test is described as follows: Toxicity against Lactuca sativa (lettuce) assessed as decrease in cotyledons at low concentration after 7 days. It is filed as functional, organism-based. In short, it runs like this:
as §1

In test [4] the test system is Lactuca sativa. The test is described as follows: Toxicity against Lactuca sativa (lettuce) assessed as root apex necrosis at low concentration after 7 days. Type of test: functional, organism-based. The gist of the method: as §1
For test [5], the system named is Lactuca sativa. The test is described as follows: Toxicity against Lactuca sativa (lettuce) assessed as Inhibition of root growth after 7 days relative to control. It is filed as functional, organism-based. The gist of the method:
(§2)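 Lettuce (L. sativa cv. Romana) seeds were kept on filter paper at 20 °C for 7 days with each product at 0.4-32.0 mM. Root length of normal seedlings was measured at the end and given as percent of the untreated control. Three replicates were run.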

Test [6] deals with Lactuca sativa. The test is described as follows: Antigerminative activity against Lactuca sativa (lettuce) seeds up to 2.4 to 3.2 mM after 7 days relative to control. Type of test: functional, organism-based. In short, it runs like this: (§3)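 Lettuce (L. sativa cv. Romana) seeds germinated on filter paper at 20 °C for 7 days with each product at 0.4-32.0 mM. Read-out is the mean percentage of normal seedlings, expressed as percent of the untreated control.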

The subject of test [7] is Lactuca sativa. The test is described as follows: Toxicity against Lactuca sativa (lettuce) assessed as Inhibition of root growth up to 16 mM after 7 days relative to control. Type of test: functional, organism-based. In short, it runs like this:
as §2

Test [8] deals with Lactuca sativa. The test is described as follows: Antigerminative activity against Lactuca sativa (lettuce) seeds at 0.8 to 20 mM after 7 days relative to control. Type of test: functional, organism-based. In short, it runs like this: as §3
In test [9] the test system is Lactuca sativa. The experiment in a line: Toxicity against Lactuca sativa (lettuce) assessed as Inhibition of root growth at 0.4 to 2 mM after 7 days relative to control. It is filed as functional, organism-based. The gist of the method:
as §2

Test [10] has as its system Lactuca sativa. The experiment in a line: Antigerminative activity against Lactuca sativa (lettuce) seeds at 2 mM after 7 days relative to control. It is filed as functional, organism-based. The gist of the method: as §3
Test [11] concerns Lactuca sativa. The experiment in a line: Antigerminative activity against Lactuca sativa (lettuce) seeds at 1.2 mM after 7 days relative to control. It is filed as functional. In short, it runs like this: as §3
Test [12] deals with Lactuca sativa. The test is described as follows: Antigerminative activity against Lactuca sativa (lettuce) seeds up to 0.8 mM after 7 days relative to control. Type of test: functional, organism-based. In short, it runs like this:
as §3

In test [13] the test system is Lactuca sativa. The experiment in a line: Toxicity against Lactuca sativa (lettuce) assessed as root tissue rotting at 32 mM after 7 days. It is filed as functional, organism-based.
Test [14] concerns Lactuca sativa. The experiment in a line: Toxicity against Lactuca sativa (lettuce) assessed as decrease in root hair at 24 to 32 mM after 7 days. It is filed as functional, organism-based.
Test [15] has as its system Lactuca sativa. The experiment in a line: Toxicity against Lactuca sativa (lettuce) assessed as branched root formation at low concentration after 7 days. Type of test: functional, organism-based.
Test [16] concerns Lactuca sativa. The experiment in a line: Toxicity against Lactuca sativa (lettuce) assessed as Inhibition of root growth at 8 to 32 mM after 7 days relative to control. It is filed as functional, organism-based. The gist of the method: (§4)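 Lettuce (L. sativa cv. Romana) seeds germinated on filter paper at 20 °C for 7 days with doses of 0.4-32.0 mM. Root length of normal seedlings was measured at the end and expressed as percent of control. Three replicates were run, with standard error given.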

For test [17], the system named is Lactuca sativa. The test is described as follows: Toxicity against Lactuca sativa (lettuce) assessed as Inhibition of root growth at 4 mM after 7 days relative to control. It is filed as functional. Details: scale not given: the % may be the effect or the level left. In short, it runs like this:
as §4

Test [18] concerns Lactuca sativa. The test is described as follows: Antigerminative activity against Lactuca sativa (lettuce) seeds at 24 to 32 mM after 7 days relative to control. It is filed as functional, organism-based. The gist of the method: (§5)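 Lettuce seeds (L. sativa cv. Romana) incubated on filter paper at 20 °C for 7 days with each product at 0.4-32.0 mM. Read-out was the mean percentage of normal seedlings, expressed as percent of the untreated control.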

Test [19] concerns Lactuca sativa. The experiment in a line: Antigerminative activity against Lactuca sativa (lettuce) seeds up to 16 mM after 7 days relative to control. It is filed as functional, organism-based. The gist of the method:
as §5

The source made the active and inactive calls. No cut-off for these calls is given here.

For the compound `N#CC[C@H](O)[C@H]1CS1`, the outcome in the test on Lactuca sativa [1], in the test on Lactuca sativa [2], in the test with Lactuca sativa [3], with Lactuca sativa [4] and with Lactuca sativa [6] was Active. Also, the Activity entry with Lactuca sativa [5] is “Dose-dependent effect”.

Regarding `C=C[C@@H](O)CC#N`, the outcome with Lactuca sativa [1], in the test with Lactuca sativa [2], in the test with Lactuca sativa [3], in the test with Lactuca sativa [4] and with Lactuca sativa [8] was Active. For the same compound, the result in the test with Lactuca sativa [7] was inactive.

With `N#CC[C@H](O)[C@@H]1CS1`, the result in the test on Lactuca sativa [1], with Lactuca sativa [2], in the test on Lactuca sativa [3], in the test with Lactuca sativa [4], in the test on Lactuca sativa [9] and in the test with Lactuca sativa [10] was Active. Also, in the test on Lactuca sativa [12], the outcome was Active. In addition, the Activity with Lactuca sativa [11] was 40%.

`C=C[C@@H]1CNC(=S)O1`: the outcome in the test with Lactuca sativa [13], in the test on Lactuca sativa [14], with Lactuca sativa [15], with Lactuca sativa [16] and with Lactuca sativa [18] was Active. Moreover, the Activity in the test on Lactuca sativa [17] is reported as more than 40%. Moreover, the result with Lactuca sativa [19] was inactive.
